In ChEMBL document CHEMBL4261495, “Antitrypanosomal and antileishmanial activity of prenyl-1,2,3-triazoles” (Medchemcomm, 2017):

Tests used:
[1] = Octanol/water partition coefficient, log P of the compound; format: physicochemical
Trypanosoma cruzi = experiment: Antitrypanosomal activity against Trypanosoma cruzi strain CL Brener epimastigotes measured after 72 hrs by Neubauer chamber based cell counting method; format: functional, organism-based
Summary of the method: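 CL-Brener epimastigotes were grown in BHT medium at 28 °C and seeded at 3-4 × 10^6 parasites/mL. Compound was added in DMSO (1% final) at 5-100 µg/mL, with benznidazole as positive control. After 72 h, parasites were counted in a Neubauer chamber and inhibition was taken relative to untreated growth. IC50 came from the inhibition-concentration plot. Triplicates were run; values average three independent experiments.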

Vero = experiment: Cytotoxicity against African green monkey Vero cells at 20 uM after 2 days by neutral red uptake assay; format: cell-based; details: chlorocebus sabaeus, 48 h
Leishmania donovani = experiment: Antileishmanial activity against Leishmania donovani S1 promastigotes after 72 hrs by alamar blue assay; format: functional, organism-based; details: S1, 72 h
Summary of the method: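 Leishmania donovani strain S1 promastigotes at 2×10^6 cells/mL were exposed to final concentrations of 40, 8 and 1.6 µg/mL. Plates were incubated 72 h at 26 °C, and growth was read by Alamar blue. Pentamidine and amphotericin B served as standards.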

[2] = target: Sterol 14-alpha demethylase (Trypanosoma cruzi (strain CL Brener), UniProt Q7Z1V1); experiment: Binding affinity to Trypanosoma cruzi CYP51 by spectrophotometric method
Sequence of Sterol 14-alpha demethylase (Q7Z1V1 whole entry): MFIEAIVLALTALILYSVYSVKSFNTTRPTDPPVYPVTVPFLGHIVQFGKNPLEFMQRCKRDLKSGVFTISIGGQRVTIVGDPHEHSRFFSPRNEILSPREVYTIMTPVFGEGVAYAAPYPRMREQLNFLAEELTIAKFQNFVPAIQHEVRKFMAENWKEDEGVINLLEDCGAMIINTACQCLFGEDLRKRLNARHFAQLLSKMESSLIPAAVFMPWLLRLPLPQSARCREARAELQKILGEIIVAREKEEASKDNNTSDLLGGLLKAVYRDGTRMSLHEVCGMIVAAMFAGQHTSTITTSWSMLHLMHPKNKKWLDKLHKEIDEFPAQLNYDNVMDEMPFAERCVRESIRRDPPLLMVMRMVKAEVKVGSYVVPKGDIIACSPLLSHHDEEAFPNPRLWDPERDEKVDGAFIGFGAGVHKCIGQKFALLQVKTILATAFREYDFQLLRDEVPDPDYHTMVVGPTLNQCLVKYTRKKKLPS
Summary of the method: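 Spectral titration used 2 µM TcCYP51 in buffer A at 24 °C, scanned over 350-500 nm in tandem cuvettes. Ligand was added stepwise from 1 or 10 mM DMSO stocks until the spectral response peaked, with DMSO added to the reference cuvette. Apparent Kd came from fitting absorbance change against free ligand concentration to a rectangular hyperbola.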

[3] = target: Sterol 14-alpha demethylase (Trypanosoma cruzi (strain CL Brener)) (UniProt Q7Z1V1); experiment: Inhibition of Trypanosoma cruzi CYP51 assessed as residual enzyme activity at 100 uM using [3H]-MDL as substrate pretreated for 5 mins followed by NADPH addition by RP-HPLC analysis relative to control
Sequence of Sterol 14-alpha demethylase (Trypanosoma cruzi (strain CL Brener)) (Q7Z1V1 whole entry, looked up): as the sequence (Q7Z1V1 whole entry) above
Summary of the method: (§1)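 TcCYP51 was reconstituted with T. brucei CPR and DLPC (1:2:50 molar), preincubated 10 min at room temperature. The reaction held 1 µM enzyme and 50 µM [3H]-labelled/unlabelled 24-methylenedihydrolanosterol in 20 mM MOPS pH 7.4, 50 mM KCl, 5 mM MgCl2, 10% glycerol, isocitrate dehydrogenase and 25 mM isocitrate. Inhibitor (1-100 µM) was preincubated 5 min at 37 °C, then 5 µM NADPH started the reaction. Products were detected by radioactivity.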

[4] = target: Sterol 14-alpha demethylase (Trypanosoma cruzi (strain CL Brener)) (UniProt Q7Z1V1); experiment: Inhibition of Trypanosoma cruzi CYP51 assessed as residual enzyme activity at 100 uM using [3H]-MDL as substrate pretreated for 10 mins followed by NADPH addition by RP-HPLC analysis relative to control; summary of the method: as §1

| Structure (SMILES) | logP [1] | IC50 (Trypanosoma cruzi) [µM] | Activity (Vero) | IC50 (Leishmania donovani) [µM] | Kd [2] [µM] | Activity [3] [%] | Activity [4] [%] |
| --- | --- | --- | --- | --- | --- | --- | --- |
| CCCCCCCCc1cn(C/C=C(/C)CCC=C(C)C)nn1 | 6.92 | 34 | Non-Toxic | 16 | – | – | – |
| O=C(Cn1ccnc1[N+](=O)[O-])NCc1ccccc1 [BENZNIDAZOLE] | 0.78 | – | – | – | – | – | – |
| CC(C)=CCC/C(C)=C\Cn1cc(-c2ccccc2)nn1 | 4.91 | 39 | Non-Toxic | 49 | – | – | – |
| CCCCCc1cn(C/C=C(/C)CC/C=C(\C)CCC=C(C)C)nn1 | 7.5 | 18 | Non-Toxic | 11 | 7.6 | 7 | 39 |
| CCCCCc1cn(CC=C(C)C)nn1 | 3.46 | > 100 | Non-Toxic | > 100 | – | – | – |
| CCCCCCCCc1cn(C/C=C(/C)CC/C=C(\C)CCC=C(C)C)nn1 | 8.76 | > 100 | Non-Toxic | 52 | – | – | – |
| CCCCCCCCc1cn(C/C=C(\C)CC/C=C(\C)CCC=C(C)C)nn1 | 8.76 | > 100 | Non-Toxic | 36 | – | – | – |
| CCCc1cn(C/C=C(/C)CC/C=C(\C)CCC=C(C)C)nn1 | 6.5 | 17 | Non-Toxic | 33 | – | 14 | 49 |
| CCCc1cn(C/C=C(/C)CCC=C(C)C)nn1 | 4.05 | 44 | Non-Toxic | 44 | – | – | – |
| CC(C)=CCC/C(C)=C/Cn1cc(-c2ccccc2)nn1 | 4.91 | 39 | Non-Toxic | 49 | – | – | – |
| CC(C)=CCn1cc(-c2ccccc2)nn1 | 2.82 | > 100 | Non-Toxic | > 100 | – | – | – |
| CCCCCc1cn(C/C=C(/C)CCC=C(C)C)nn1 | 5.45 | 36 | Non-Toxic | 40 | – | – | – |
| CCCc1cn(C/C=C(\C)CCC=C(C)C)nn1 | 4.5 | 31 | Non-Toxic | 72 | – | – | – |
| CCCCCc1cn(C/C=C(\C)CCC=C(C)C)nn1 | 5.45 | 51 | Non-Toxic | 94 | – | – | – |
| CCCc1cn(CC=C(C)C)nn1 | 2.47 | > 100 | Non-Toxic | > 100 | – | – | – |
| CC(C)=CCC/C(C)=C/CC/C(C)=C/Cn1cc(-c2ccccc2)nn1 | 6.95 | 34 | Non-Toxic | 48 | – | – | – |
| CCCCCCCCc1cn(C/C=C(\C)CCC=C(C)C)nn1 | 6.92 | 27 | Non-Toxic | 57 | – | – | – |
| COC(=O)c1cn(CC=C(C)C)nn1 | 1.3 | > 100 | Non-Toxic | > 100 | – | – | – |
| CCCc1cn(C/C=C(\C)CC/C=C(\C)CCC=C(C)C)nn1 | 6.5 | 18 | Non-Toxic | 51 | – | 27 | 56 |
| CCCCCc1cn(C/C=C(\C)CC/C=C(\C)CCC=C(C)C)nn1 | 7.5 | 29 | Non-Toxic | 44 | – | 9 | 33 |
| COC(=O)c1cn(C/C=C(\C)CCC=C(C)C)nn1 | 3.2 | 87 | Non-Toxic | > 100 | – | – | – |
| CC(C)=CCC/C(C)=C/CC/C(C)=C\Cn1cc(-c2ccccc2)nn1 | 6.95 | 32 | Non-Toxic | 49 | – | – | – |
| COC(=O)c1cn(C/C=C(/C)CCC=C(C)C)nn1 | 3.2 | 87 | Non-Toxic | > 100 | – | – | – |
| CCCCCCCCc1cn(CC=C(C)C)nn1 | 4.92 | 27 | Non-Toxic | > 100 | – | – | – |
| N=C(N)c1ccc(OCCCCCOc2ccc(C(=N)N)cc2)cc1 [PENTAMIDINE] | 1.49 | – | – | – | – | – | – |
| COC(=O)c1cn(C/C=C(/C)CC/C=C(\C)CCC=C(C)C)nn1 | 5.25 | 15 | Non-Toxic | 11 | – | 26 | 59 |
| COC(=O)c1cn(C/C=C(\C)CC/C=C(\C)CCC=C(C)C)nn1 | 5.25 | 9 | Non-Toxic | 31 | – | 35 | 63 |
